Calls of active or inactive are those of the source. The rule behind the calls is not given here.
How the values were obtained:
[1] = target: Dual specificity protein kinase CLK4 (Homo sapiens) (UniProt Q9HAZ1); test: Binding affinity to wild-type human partial length CLK4 (R135 to K481 residues) expressed in bacterial expression system assessed as residual binding level at 1 uM by Kinomescan method relative to control
Method in brief: (§1)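 Kinome-wide competition binding screen against a panel of 468 purified kinases/mutants, with the test compound at a single concentration of 1 μM. Read-out is the relative binding activity of each kinase in the presence of compound.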

[2] = target: Myotonin-protein kinase (Homo sapiens) (UniProt Q09013); test: Binding affinity to wild-type human partial length DMPK (V47 to V415 residues) expressed in bacterial expression system assessed as residual binding level at 1 uM by Kinomescan method relative to control; method in brief: as §1
[3] = target: Ephrin type-A receptor 1 (Homo sapiens) (UniProt P21709); test: Binding affinity to wild-type human partial length EPHA1 (V588 to I913 residues) expressed in bacterial expression system assessed as residual binding level at 1 uM by Kinomescan method relative to control
Sequence of Ephrin type-A receptor 1 (Homo sapiens) (P21709 whole entry, the tested form may be a part): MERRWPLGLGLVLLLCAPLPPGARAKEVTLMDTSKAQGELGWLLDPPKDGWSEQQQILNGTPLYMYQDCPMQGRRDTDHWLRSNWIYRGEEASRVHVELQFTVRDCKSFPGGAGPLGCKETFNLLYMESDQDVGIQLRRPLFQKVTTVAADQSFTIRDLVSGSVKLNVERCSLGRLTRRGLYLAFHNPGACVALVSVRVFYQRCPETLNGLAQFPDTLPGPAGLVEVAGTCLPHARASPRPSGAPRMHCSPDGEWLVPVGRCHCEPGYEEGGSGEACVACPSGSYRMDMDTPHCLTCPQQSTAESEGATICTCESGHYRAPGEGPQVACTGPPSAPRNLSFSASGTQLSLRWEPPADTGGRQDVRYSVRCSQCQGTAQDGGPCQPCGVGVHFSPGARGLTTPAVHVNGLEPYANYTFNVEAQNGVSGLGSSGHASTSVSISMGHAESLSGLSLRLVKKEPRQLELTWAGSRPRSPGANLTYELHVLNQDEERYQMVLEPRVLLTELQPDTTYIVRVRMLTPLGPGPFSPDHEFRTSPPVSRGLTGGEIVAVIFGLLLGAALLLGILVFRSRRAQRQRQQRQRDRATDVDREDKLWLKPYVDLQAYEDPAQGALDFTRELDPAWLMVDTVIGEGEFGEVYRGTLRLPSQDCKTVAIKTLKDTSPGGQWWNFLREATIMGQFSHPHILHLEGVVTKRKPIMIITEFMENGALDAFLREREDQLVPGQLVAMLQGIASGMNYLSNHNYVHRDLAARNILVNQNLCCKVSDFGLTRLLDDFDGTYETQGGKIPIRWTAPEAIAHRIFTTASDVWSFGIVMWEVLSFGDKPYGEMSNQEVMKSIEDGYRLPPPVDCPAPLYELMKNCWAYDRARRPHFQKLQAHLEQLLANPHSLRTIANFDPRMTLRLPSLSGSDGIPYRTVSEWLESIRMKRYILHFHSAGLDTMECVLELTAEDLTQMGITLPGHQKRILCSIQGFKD

[4] = target: Protein-tyrosine kinase 6 (Homo sapiens) (UniProt Q13882); test: Binding affinity to wild-type human partial length BRK (L166 to T451 residues) expressed in bacterial expression system assessed as residual binding level at 1 uM by Kinomescan method relative to control
Method in brief: (§2)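 Single-concentration KINOMEscan (DiscoverX) binding screen at 1 μM against a panel of 468 purified kinases and mutants. The read-out is binding relative to control.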

[5] = target: Calcium/calmodulin-dependent protein kinase type II subunit gamma (Homo sapiens) (UniProt Q13555); test: Binding affinity to wild-type human partial length CAMK2G (R9 to A303 residues) expressed in bacterial expression system assessed as residual binding level at 1 uM by Kinomescan method relative to control
[6] = target: Serine/threonine-protein kinase ICK (Homo sapiens) (UniProt Q9UPZ9); test: Binding affinity to wild-type human partial length ICK (M1 to P314 residues) expressed in mammalian expression system assessed as residual binding level at 1 uM by Kinomescan method relative to control
Sequence of Serine/threonine-protein kinase ICK (Homo sapiens) (Q9UPZ9 whole entry, the tested form may be a part): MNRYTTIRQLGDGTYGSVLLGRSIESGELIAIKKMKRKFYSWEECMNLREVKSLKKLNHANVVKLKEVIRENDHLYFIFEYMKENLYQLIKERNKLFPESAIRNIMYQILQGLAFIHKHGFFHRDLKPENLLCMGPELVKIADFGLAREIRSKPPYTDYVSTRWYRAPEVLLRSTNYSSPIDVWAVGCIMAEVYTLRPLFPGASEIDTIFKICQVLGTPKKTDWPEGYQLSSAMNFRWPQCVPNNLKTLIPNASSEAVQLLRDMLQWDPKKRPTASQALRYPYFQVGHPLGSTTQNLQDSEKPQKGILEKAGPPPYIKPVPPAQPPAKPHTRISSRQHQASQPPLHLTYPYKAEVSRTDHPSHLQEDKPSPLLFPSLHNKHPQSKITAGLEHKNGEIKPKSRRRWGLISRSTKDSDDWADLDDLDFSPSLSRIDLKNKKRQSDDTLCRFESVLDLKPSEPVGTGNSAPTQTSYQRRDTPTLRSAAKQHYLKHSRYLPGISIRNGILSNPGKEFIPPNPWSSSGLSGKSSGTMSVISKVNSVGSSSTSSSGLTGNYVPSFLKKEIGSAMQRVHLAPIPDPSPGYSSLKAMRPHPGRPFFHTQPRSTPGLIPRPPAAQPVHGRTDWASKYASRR

[7] = target: Platelet-derived growth factor receptor beta (Homo sapiens, UniProt P09619); test: Inhibition of TEL-fused PDGFRbeta (unknown origin) expressed in mouse BA/F3 cells assessed as growth inhibition after 72 hrs by CellTiter-Glo or CCK-8 assay; type: cell-based
Method in brief: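 Parental BaF3 or IL-3-independent TEL-kinase BaF3 lines, made by retroviral infection and puromycin selection, grown in RPMI 1640 with 10% FBS. Cells seeded at 1–3 × 10^4 cells/mL with serial compound concentrations for 72 h. Viability read by CellTiter-Glo luminescence or CCK-8 absorbance at 450/655 nm and normalised to DMSO. GI50 obtained by triplicate testing with linear regression. Selectivity is the ratio of the two GI50 values.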

[8] = target: cAMP-dependent protein kinase catalytic subunit PRKX (Homo sapiens) (UniProt P51817); test: Binding affinity to wild-type human partial length PRKX (M1 to F358 residues) expressed in bacterial expression system assessed as residual binding level at 1 uM by Kinomescan method relative to control
Sequence of cAMP-dependent protein kinase catalytic subunit PRKX (Homo sapiens) (P51817 whole entry, the tested form may be a part): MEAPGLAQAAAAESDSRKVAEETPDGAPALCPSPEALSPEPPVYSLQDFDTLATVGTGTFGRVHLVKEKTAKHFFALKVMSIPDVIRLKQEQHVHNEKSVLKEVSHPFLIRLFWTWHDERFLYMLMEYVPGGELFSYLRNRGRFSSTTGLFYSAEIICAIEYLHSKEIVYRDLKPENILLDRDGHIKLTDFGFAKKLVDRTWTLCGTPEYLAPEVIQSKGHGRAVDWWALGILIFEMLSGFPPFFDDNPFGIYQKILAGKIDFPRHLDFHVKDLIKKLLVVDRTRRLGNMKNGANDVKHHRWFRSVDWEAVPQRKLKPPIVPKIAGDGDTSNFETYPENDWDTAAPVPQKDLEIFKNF
Method in brief: (§3)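 KINOMEscan competition binding against a panel of 468 purified kinases/mutants, compound tested at 1 μM; readout is relative binding activity versus control.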

[9] = target: RAC-gamma serine/threonine-protein kinase (Homo sapiens) (UniProt Q9Y243); test: Binding affinity to wild-type human partial length AKT3 expressed in bacterial expression system assessed as residual binding level at 1 uM by Kinomescan method relative to control; method in brief: as §1
Sequence of RAC-gamma serine/threonine-protein kinase (Homo sapiens) (Q9Y243 whole entry, the tested form may be a part): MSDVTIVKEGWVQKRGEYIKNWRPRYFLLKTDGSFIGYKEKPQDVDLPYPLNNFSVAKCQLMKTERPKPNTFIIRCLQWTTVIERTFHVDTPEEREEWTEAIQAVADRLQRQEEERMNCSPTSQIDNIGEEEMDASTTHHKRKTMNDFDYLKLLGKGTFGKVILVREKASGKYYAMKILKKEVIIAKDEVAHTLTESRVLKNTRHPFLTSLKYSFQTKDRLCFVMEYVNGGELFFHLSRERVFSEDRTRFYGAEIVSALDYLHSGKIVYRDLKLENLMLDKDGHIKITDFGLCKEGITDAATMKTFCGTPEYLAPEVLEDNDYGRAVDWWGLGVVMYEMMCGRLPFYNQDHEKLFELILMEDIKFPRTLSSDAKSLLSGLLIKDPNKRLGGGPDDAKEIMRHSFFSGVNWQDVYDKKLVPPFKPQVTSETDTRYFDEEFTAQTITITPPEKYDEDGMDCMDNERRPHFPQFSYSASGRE

[10] = target: Dual specificity mitogen-activated protein kinase kinase 7 (Homo sapiens) (UniProt O14733); test: Binding affinity to wild-type human full length MKK7 (M1 to R419 residues) expressed in mammalian expression system assessed as residual binding level at 1 uM by Kinomescan method relative to control; method in brief: as §2
Sequence of Dual specificity mitogen-activated protein kinase kinase 7 (Homo sapiens) (O14733 whole entry, the tested form may be a part): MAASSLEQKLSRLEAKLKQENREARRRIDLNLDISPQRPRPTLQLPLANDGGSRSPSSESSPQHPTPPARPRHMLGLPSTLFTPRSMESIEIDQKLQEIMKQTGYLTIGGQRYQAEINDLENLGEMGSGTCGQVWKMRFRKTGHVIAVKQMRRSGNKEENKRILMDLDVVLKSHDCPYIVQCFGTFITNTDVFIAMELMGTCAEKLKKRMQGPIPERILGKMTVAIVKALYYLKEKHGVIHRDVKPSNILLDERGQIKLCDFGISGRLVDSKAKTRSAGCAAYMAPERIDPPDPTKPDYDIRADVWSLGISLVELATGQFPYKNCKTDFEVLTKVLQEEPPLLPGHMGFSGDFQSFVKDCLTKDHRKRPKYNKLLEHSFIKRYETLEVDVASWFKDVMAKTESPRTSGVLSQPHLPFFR

[11] = target: Serine/threonine-protein kinase NIM1 (Homo sapiens) (UniProt Q8IY84); test: Binding affinity to wild-type human partial length NIM1 (Q44 to N355 residues) expressed in mammalian expression system assessed as residual binding level at 1 uM by Kinomescan method relative to control
[12] = target: Vascular endothelial growth factor receptor 2 (Homo sapiens) (UniProt P35968); test: Binding affinity to wild-type human partial length VEGFR2 (R787 to P1253 residues) expressed in mammalian expression system assessed as residual binding level at 1 uM by Kinomescan method relative to control; method in brief: as §3
Sequence of Vascular endothelial growth factor receptor 2 (Homo sapiens) (P35968 whole entry, the tested form may be a part): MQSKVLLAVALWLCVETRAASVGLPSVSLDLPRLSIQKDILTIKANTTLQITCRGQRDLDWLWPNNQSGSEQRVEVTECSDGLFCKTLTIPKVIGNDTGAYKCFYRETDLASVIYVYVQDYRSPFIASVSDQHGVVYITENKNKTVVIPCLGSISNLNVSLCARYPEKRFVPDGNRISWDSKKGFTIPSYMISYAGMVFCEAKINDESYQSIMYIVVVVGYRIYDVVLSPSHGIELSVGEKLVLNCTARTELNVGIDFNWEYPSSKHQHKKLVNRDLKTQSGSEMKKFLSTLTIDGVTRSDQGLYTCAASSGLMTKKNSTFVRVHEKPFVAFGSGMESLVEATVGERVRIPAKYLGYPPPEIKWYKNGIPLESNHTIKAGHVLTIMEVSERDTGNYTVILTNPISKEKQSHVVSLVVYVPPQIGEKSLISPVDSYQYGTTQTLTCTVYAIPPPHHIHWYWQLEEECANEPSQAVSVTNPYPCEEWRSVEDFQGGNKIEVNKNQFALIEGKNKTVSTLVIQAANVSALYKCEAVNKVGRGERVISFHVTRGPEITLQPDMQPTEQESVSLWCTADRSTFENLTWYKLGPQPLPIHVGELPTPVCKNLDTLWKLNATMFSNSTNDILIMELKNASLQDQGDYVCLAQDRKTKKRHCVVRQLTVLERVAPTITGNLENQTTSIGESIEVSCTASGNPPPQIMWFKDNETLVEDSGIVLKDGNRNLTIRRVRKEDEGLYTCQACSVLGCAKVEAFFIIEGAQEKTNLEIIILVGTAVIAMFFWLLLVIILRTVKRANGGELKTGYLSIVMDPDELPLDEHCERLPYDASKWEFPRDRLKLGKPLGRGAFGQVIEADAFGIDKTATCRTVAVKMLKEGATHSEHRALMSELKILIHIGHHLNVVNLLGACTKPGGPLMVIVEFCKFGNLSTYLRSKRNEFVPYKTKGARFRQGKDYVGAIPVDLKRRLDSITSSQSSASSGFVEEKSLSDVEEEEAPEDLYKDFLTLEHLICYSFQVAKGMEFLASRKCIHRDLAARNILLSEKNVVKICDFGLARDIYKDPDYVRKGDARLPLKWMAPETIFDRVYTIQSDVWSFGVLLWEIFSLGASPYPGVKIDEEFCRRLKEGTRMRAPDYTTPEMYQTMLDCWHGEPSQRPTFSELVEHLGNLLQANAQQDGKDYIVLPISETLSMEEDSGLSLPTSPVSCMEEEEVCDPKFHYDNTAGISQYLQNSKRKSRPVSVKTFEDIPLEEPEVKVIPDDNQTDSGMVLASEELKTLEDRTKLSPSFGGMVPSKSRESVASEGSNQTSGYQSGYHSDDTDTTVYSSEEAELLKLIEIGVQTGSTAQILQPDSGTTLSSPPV

[13] = test system: Receptor-type tyrosine-protein kinase FLT3 (Homo sapiens), P36888 [N841I]; test: Binding affinity to human partial length FLT3 N841I mutant (V592 to Y969 residues) expressed in bacterial expression system assessed as residual binding level at 1 uM by Kinomescan method relative to control
Method in brief: (§4)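 Kinome-wide single-concentration binding screen (KINOMEscan) at 1 μM against a panel of 468 purified kinases and mutants. Read-out is relative binding of each kinase compared with control. Selectivity across the panel was summarised as an S(10) score.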

[14] = test system: Epidermal growth factor receptor (Homo sapiens), P00533 [L858R,T790M]; test: Binding affinity to human partial length EGFR L858R/T790M double mutant (R669 to V1011 residues) expressed in mammalian expression system assessed as residual binding level at 1 uM by Kinomescan method relative to control; method in brief: as §4
[15] = target: STE20/SPS1-related proline-alanine-rich protein kinase (Homo sapiens) (UniProt Q9UEW8); test: Binding affinity to wild-type human partial length STK39 (P43 to I357 residues) expressed in mammalian expression system assessed as residual binding level at 1 uM by Kinomescan method relative to control
[16] = target: Mitogen-activated protein kinase kinase kinase 13 (Homo sapiens) (UniProt O43283); test: Binding affinity to wild-type human full length LZK (M1 to W966 residues) expressed in mammalian expression system assessed as residual binding level at 1 uM by Kinomescan method relative to control
Method in brief: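 Single-concentration (1 μM) competition-binding screen run by KINOMEscan against a panel of 468 purified kinases and mutants. The read-out is the relative binding activity of the test compound to each kinase.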

[17] = target: NUAK family SNF1-like kinase 1 (Homo sapiens) (UniProt O60285); test: Binding affinity to wild-type human partial length ARK5 (E25 to I332 residues) expressed in bacterial expression system assessed as residual binding level at 1 uM by Kinomescan method relative to control; method in brief: as §2
[18] = test system: Tyrosine-protein kinase ABL1 (Homo sapiens), P00519 [E255K]; test: Binding affinity to human phosphorylated ABL1 E255K mutant (S229 to K512 residues) expressed in mammalian expression system assessed as residual binding level at 1 uM by Kinomescan method relative to control; method in brief: as §4
EOL1 = test: Cell cycle arrest in human EOL-1 cells assessed as accumulation at G0/G1 phase at 0.01 to 0.3 uM after 12 hrs by propidium iodide/RNase staining-based flow cytometric analysis; type: functional
Method in brief: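 Cells treated with compound or DMSO for the stated periods, fixed overnight in 70% cold ethanol at −20 °C, stained with PI/RNase buffer, then analysed by flow cytometry for cell-cycle distribution. For NCI-H1703 stimulation, PDGF AA was used at 100 ng/mL.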

Sequence of Dual specificity protein kinase CLK4 (Homo sapiens) (Q9HAZ1 whole entry, looked up, the tested form may be a part): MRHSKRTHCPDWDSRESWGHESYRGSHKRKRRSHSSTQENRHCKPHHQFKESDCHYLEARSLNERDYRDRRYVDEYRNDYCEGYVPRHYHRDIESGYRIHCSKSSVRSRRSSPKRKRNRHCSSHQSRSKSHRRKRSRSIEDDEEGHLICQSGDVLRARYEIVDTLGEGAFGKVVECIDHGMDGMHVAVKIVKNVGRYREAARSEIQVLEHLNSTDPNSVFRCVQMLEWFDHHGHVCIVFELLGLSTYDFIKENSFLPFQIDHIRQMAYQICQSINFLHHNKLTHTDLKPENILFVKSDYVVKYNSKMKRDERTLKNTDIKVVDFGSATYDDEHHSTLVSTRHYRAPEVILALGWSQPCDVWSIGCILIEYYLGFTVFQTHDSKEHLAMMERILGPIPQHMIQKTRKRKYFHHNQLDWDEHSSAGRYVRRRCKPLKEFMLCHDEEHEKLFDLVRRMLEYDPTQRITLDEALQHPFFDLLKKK

Question: With `Cc1ccc(NC(=O)c2ccc(CN(CCN(C)C)C(=O)c3cccnc3)cc2)cc1Nc1nccc(-c2cccnc2)n1` as the molecule, how does the Activity [1] read?
Answer: 66%

Question: What about the Activity [2] of the same molecule?
Answer: 89%

Question: What about the Activity [3] of the same molecule?
Answer: 100%

Question: What about the Activity [4] of the same molecule?
Answer: 81%

Question: What about the Activity [5] of the same molecule?
Answer: 93%

Question: And the Activity [6]?
Answer: 100%

Question: And the GI50 [7]?
Answer: 2900 nM

Question: What about the Activity [8] of the same molecule?
Answer: 92%

Question: And the Activity [9]?
Answer: 92%

Question: What about the Activity [10] of the same molecule?
Answer: 100%

Question: What about the Activity [11] of the same molecule?
Answer: 100%

Question: What about the Activity [12] of the same molecule?
Answer: 92%

Question: And the Activity [13]?
Answer: 100%

Question: What about the Activity [14] of the same molecule?
Answer: 94%

Question: And the Activity [15]?
Answer: 90%

Question: And the Activity [16]?
Answer: 100%

Question: What about the Activity [17] of the same molecule?
Answer: 93%

Question: And the Activity [18]?
Answer: 80%

Question: And the Activity (EOL1)?
Answer: Active

From ChEMBL document CHEMBL4229344 (Eur J Med Chem, 2018)
